The values below come from ChEMBL document CHEMBL4007402 (J Med Chem, 2017).

Data set [1] addresses T1, Cytoplasmic tyrosine-protein kinase BMX (Homo sapiens) (UniProt P51813).
T1 sequence (whole entry): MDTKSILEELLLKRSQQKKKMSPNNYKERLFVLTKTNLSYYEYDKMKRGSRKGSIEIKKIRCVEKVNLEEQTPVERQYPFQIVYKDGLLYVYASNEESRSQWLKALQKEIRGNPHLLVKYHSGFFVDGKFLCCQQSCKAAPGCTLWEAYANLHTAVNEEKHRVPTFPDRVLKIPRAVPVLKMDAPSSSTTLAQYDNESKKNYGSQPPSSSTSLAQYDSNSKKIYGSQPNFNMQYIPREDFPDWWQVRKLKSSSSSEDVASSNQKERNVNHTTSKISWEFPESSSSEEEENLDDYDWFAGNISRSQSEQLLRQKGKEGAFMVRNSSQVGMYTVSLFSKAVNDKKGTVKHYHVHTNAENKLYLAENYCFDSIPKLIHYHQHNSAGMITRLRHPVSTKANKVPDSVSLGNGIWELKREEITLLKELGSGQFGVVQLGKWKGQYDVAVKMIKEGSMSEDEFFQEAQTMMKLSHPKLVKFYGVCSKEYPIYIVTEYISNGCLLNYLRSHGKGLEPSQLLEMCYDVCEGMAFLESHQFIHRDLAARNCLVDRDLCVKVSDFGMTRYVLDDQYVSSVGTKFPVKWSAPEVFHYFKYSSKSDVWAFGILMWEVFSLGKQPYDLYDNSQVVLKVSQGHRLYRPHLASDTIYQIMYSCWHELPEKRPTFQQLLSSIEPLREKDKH

A short description of data set [2]: Growth inhibition of mouse BAF3 cells after 72 hrs by CellTiter-Glo or CCK-8 assay. The class given is cell-based. Put shortly:
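Isogenic murine BaF3 cells transformed with TEL-fused kinases, whose proliferation depends on the fused kinase, were used. Parental BaF3 cells served as the general selectivity counter-screen. The anti-proliferative read-out was reported as GI50.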
A general note: Cellular ATP, detected with luciferase, serves as a proxy for viable cell number.

In data set [1], `C=CC(=O)Nc1cc(Nc2ncc3c(n2)N(C)C(=O)N(c2cc(NC(=O)c4cc(OC)c(OC)c(OC)c4)ccc2C)C3)ccc1C` returned a GI50 of 5.93 µM. The GI50 at 72 h in data set [2] is > 10 µM.

On to `C=CC(=O)Nc1cc(Nc2ncc3c(n2)N(C)C(=O)N(c2cc(NC(=O)[C@@H](N)Cc4ccccc4)ccc2C)C3)ccc1C`, for which, in data set [2], the GI50 at 72 h is > 10 µM.

The compound `C=CC(=O)Nc1cc(Nc2ncc3c(n2)N(C)C(=O)N(c2cc(NC(=O)c4cc(C(F)(F)F)cc(C(F)(F)F)c4)ccc2C)C3)ccc1C` registered a GI50 in data set [1] of 0.78 µM. Besides, in data set [2], the GI50 at 72 h is > 10 µM.

The compound `C=CC(=O)Nc1cc(Nc2ncc3c(n2)N(C)C(=O)N(c2cc(NC(=O)c4ccc(N(C)C)cc4)ccc2C)C3)ccc1C` registered a GI50 in data set [1] of 1.03 µM. Further, the GI50 at 72 h in data set [2] is > 10 µM.

`C=CC(=O)Nc1cc(Nc2ncc(C(=O)Nc3cc(NC(=O)c4cc(C)ccc4F)ccc3C)c(NC)n2)ccc1C`: halving of growth in data set [1] (GI50) required 0.044 µM. In data set [2], the GI50 at 72 h was > 10 µM.

In turn, `C=CC(=O)Nc1cc(Nc2ncc3c(n2)N(C)C(=O)N(c2cc(NC(=O)c4ccc5c(c4)OCO5)ccc2C)C3)ccc1C` had a GI50 in data set [1] of 0.23 µM. In addition, the GI50 at 72 h in data set [2] is > 10 µM.

Consider `C=CC(=O)Nc1cc(Nc2ncc3c(n2)N(C)C(=O)N(c2cc(NC(=O)c4cc(OC)cc(OC)c4)ccc2C)C3)ccc1C`, for which it took 0.69 µM to inhibit growth in data set [1] by half (GI50). Also, the GI50 at 72 h in data set [2] is > 10 µM.

On to `C=CC(=O)Nc1cc(Nc2ncc3c(n2)N(C)C(=O)N(c2cc(NC(=O)c4ccc(OC)cc4OC)ccc2C)C3)ccc1C`, for which the GI50 in data set [1] came out at 2.74 µM. The GI50 at 72 h in data set [2] was > 10 µM.

Take `C=CC(=O)Nc1cc(Nc2ncc3c(n2)N(C)C(=O)N(c2cc(NC(=O)[C@@H](N)CC(C)C)ccc2C)C3)ccc1C`: it took 0.13 µM to inhibit growth in data set [1] by half (GI50). Also, in data set [2], the GI50 at 72 h was > 10 µM.

Compound `C=CC(=O)Nc1cc(Nc2ncc3c(n2)N(C)C(=O)N(c2cc(NC(=O)c4ccc(OC)c(OC)c4)ccc2C)C3)ccc1C` registered a 50% growth inhibitory concentration (GI50) in data set [1] of 0.24 µM. The compound further returned a GI50 at 72 h in data set [2] of 8.13 µM.

In turn, `C=CC(=O)Nc1cc(Nc2ncc(C(=O)Nc3cc(NC(=O)c4ccc5c(c4)OCO5)ccc3C)c(NC)n2)ccc1C` yielded a GI50 in data set [1] of 1.08 µM. Also, the GI50 at 72 h in data set [2] is > 10 µM.

Compound `C=CC(=O)Nc1cc(Nc2ncc3c(n2)N(C)C(=O)N(c2cc(NC(=O)[C@H]4CC[C@H](C(F)(F)F)CC4)ccc2C)C3)ccc1C` yielded a GI50 in data set [1] of 5.9 µM. In addition, in data set [2], the GI50 at 72 h is > 10 µM.

For `C=CC(=O)Nc1cc(Nc2ncc(C(=O)Nc3cc(NC(=O)c4ccc5c(c4)OCCO5)ccc3C)c(NC)n2)ccc1C`, the GI50 in data set [1] was 0.155 µM. Further, in data set [2], the GI50 at 72 h was > 10 µM.

`C=CC(=O)Nc1cc(Nc2ncc3c(n2)N(C)C(=O)N(c2cc(NC(=O)[C@H]4CC[C@H](C(C)C)CC4)ccc2C)C3)ccc1C` gave a 50% growth inhibitory concentration (GI50) in data set [1] of 5.28 µM. Also, in data set [2], the GI50 at 72 h is > 10 µM.

Consider `C=CC(=O)Nc1cc(Nc2ncc(C(=O)Nc3cc(NC(=O)c4ccc(OC)c(OC)c4)ccc3C)c(NC)n2)ccc1C`, for which the GI50 in data set [1] was 1 µM. Moreover, the GI50 at 72 h in data set [2] is > 10 µM.

`C=CC(=O)Nc1cc(Nc2ncc3c(n2)N(C)C(=O)N(c2cc(NC(=O)c4cc(C)ccc4F)ccc2C)C3)ccc1C`: halving of growth in data set [1] (GI50) required 0.031 µM. In data set [2], the GI50 at 72 h was > 10 µM.

`C=CC(=O)Nc1cc(Nc2ncc3c(n2)N(C)C(=O)N(c2cc(NC(=O)c4ccc(OC)cc4)ccc2C)C3)ccc1C` yielded a GI50 in data set [1] of 1.07 µM. In data set [2], the GI50 at 72 h is > 10 µM.

Turning to `C=CC(=O)Nc1cc(Nc2ncc3c(n2)N(C)C(=O)N(c2cc(NC(=O)c4cc(OC)ccc4OC)ccc2C)C3)ccc1C`, the GI50 in data set [1] stood at 3 µM. The GI50 at 72 h in data set [2] is > 10 µM.

In the case of `C=CC(=O)Nc1cc(Nc2ncc3c(n2)N(C)C(=O)N(c2cc(NC(=O)[C@@H](N)CCC(=O)OC(C)(C)C)ccc2C)C3)ccc1C`, the GI50 in data set [1] was 8.35 µM. Also, the GI50 at 72 h in data set [2] was > 10 µM.

The compound `C=CC(=O)Nc1cc(Nc2ncc3c(n2)N(C)C(=O)N(c2cc(NC(=O)[C@H]4CC[C@H](CCC)CC4)ccc2C)C3)ccc1C` had a GI50 in data set [1] of 0.64 µM. The GI50 at 72 h in data set [2] came to 7.4 µM.

`C=CC(=O)Nc1cc(Nc2ncc3c(n2)N(C)C(=O)N(c2cc(NC(=O)c4cccc(C(F)(F)F)c4)ccc2C)C3)ccc1C` yielded a GI50 at 72 h in data set [2] of 0.74 µM.

Regarding `C=CC(=O)Nc1cc(Nc2ncc3c(n2)N(C)C(=O)N(c2cc(NC(=O)c4ccc(C)c(C(F)(F)F)c4)ccc2C)C3)ccc1C`, the concentration for 50% growth inhibition (GI50) in data set [1] was 1.24 µM. Moreover, in data set [2], the GI50 at 72 h was > 10 µM.

For `C=CC(=O)Nc1cc(Nc2ncc(C(=O)Nc3cc(NC(=O)c4ccccc4OC)ccc3C)c(NC)n2)ccc1C`, in data set [1], the GI50 worked out at 0.67 µM. Besides, in data set [2], the concentration for 50% growth inhibition (GI50) at 72 h is > 10 µM.

In data set [1], `C=CC(=O)Nc1cc(Nc2ncc3c(n2)N(C)C(=O)N(c2cc(NC(=O)[C@H]4CC[C@H](CCCC)CC4)ccc2C)C3)ccc1C` yielded a GI50 of 2.49 µM. The same compound displayed a concentration for 50% growth inhibition (GI50) at 72 h in data set [2] of 5.08 µM.

Turning to `C=CC(=O)Nc1cc(Nc2ncc3c(n2)N(C)C(=O)N(c2cc(NC(=O)c4c(C)cccc4F)ccc2C)C3)ccc1C`, in data set [1], the GI50 was 2.78 µM. For the same compound, the concentration for 50% growth inhibition (GI50) at 72 h in data set [2] was > 10 µM.

For `C=CC(=O)Nc1cc(Nc2ncc(C(=O)Nc3cc(NC(=O)c4ccc(OC)cc4)ccc3C)c(NC)n2)ccc1C`, in data set [1], the GI50 was found to be 1.1 µM. Further, the concentration for 50% growth inhibition (GI50) at 72 h in data set [2] is > 10 µM.

As to `Cc1ccc(Nc2ncc3c(n2)N(C)C(=O)N(c2cc(NC(=O)c4cccc(C(F)(F)F)c4)ccc2C)C3)cn1`, growth in data set [2] was halved (GI50 at 72 h) at 0.12 µM.

As for `C=CC(=O)Nc1cc(Nc2ncc3c(n2)N(C)C(=O)N(c2cc(NC(=O)[C@@H](N)Cc4cc5ccccc5[nH]4)ccc2C)C3)ccc1C`, in data set [1], the concentration for 50% growth inhibition (GI50) is > 10 µM. Also, the GI50 at 72 h in data set [2] was > 10 µM.

As to `C=CC(=O)Nc1cc(Nc2ncc(C(=O)Nc3cc(C(=O)Nc4cccc(C(F)(F)F)c4)ccc3C)c(NC)n2)ccc1C`, in data set [1], the 50% growth inhibitory concentration (GI50) was found to be 0.008 µM. Further, the GI50 at 72 h in data set [2] worked out at 4.9 µM.

In data set [1], `C=CC(=O)Nc1cc(Nc2ncc3c(n2)N(C)C(=O)N(c2cc(NC(=O)c4ccccc4OC)ccc2C)C3)ccc1C` had a GI50 of 3.01 µM. Further, the GI50 at 72 h in data set [2] was > 10 µM.

Take `C=CC(=O)Nc1cc(Nc2ncc(C(=O)Nc3cc(NC(=O)c4cccc(OC)c4)ccc3C)c(NC)n2)ccc1C`: halving of growth in data set [1] (GI50) required 6 µM. Besides, the GI50 at 72 h in data set [2] was > 10 µM.

Take `C=CC(=O)Nc1cc(Nc2ncc3c(n2)N(C)C(=O)N(c2cc(NC(=O)c4ccc5c(c4)CCCC5)ccc2C)C3)ccc1C`: the GI50 at 72 h in data set [2] is > 10 µM.

Compound `C=CC(=O)Nc1cc(Nc2ncc3c(n2)N(C)C(=O)N(c2cc(NC(=O)[C@H]4CC[C@H](C)CC4)ccc2C)C3)ccc1C` registered a GI50 in data set [1] of 2.28 µM. The compound also showed a GI50 at 72 h in data set [2] of 8.81 µM.

Regarding `C=CC(=O)Nc1cc(Nc2ncc(C(=O)Nc3cc(C(=O)Nc4cc(OC)c(OC)c(OC)c4)ccc3C)c(NC)n2)ccc1C`, in data set [1], the concentration for 50% growth inhibition (GI50) was 0.098 µM. For the same compound, the GI50 at 72 h in data set [2] was > 10 µM.

On to `C=CC(=O)Nc1cc(Nc2ncc(C(=O)Nc3cc(NC(=O)c4cc(OC)cc(OC)c4)ccc3C)c(NC)n2)ccc1C`, for which, in data set [1], the GI50 turned out to be 0.119 µM. For the same compound, the GI50 at 72 h in data set [2] was > 10 µM.

For the compound `C=CC(=O)Nc1cc(Nc2ncc3c(n2)N(C)C(=O)N(c2cc(NC(=O)c4ccc5c(c4)OCCO5)ccc2C)C3)ccc1C`, the GI50 in data set [1] was > 10 µM. The GI50 at 72 h in data set [2] is > 10 µM.

As usually defined, the GI50 is the concentration giving 50% growth inhibition. A high value points to lower sensitivity of the cells.
